These results are taken from ChEMBL document CHEMBL3045883, “Antifungal effects of different organic extracts from Melia azedarach L. on phytopathogenic fungi and their isolated active components” (J Agric Food Chem, 2003).

In assay [1] the test system is Fusarium verticillioides. Put plainly: Antifungal activity against Fusarium verticillioides assessed as growth inhibition at 0.8 mg/mL after 48 hr by inverted light microscopic analysis. Format: functional. Particulars: read-out: GI. In short, it runs like this:
(§1)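 Broth microdilution: F. verticillioides conidia, 4 days old, from a monosporic culture, in glucose-mineral salts medium at 1 × 10^5 conidia/mL. Pure compounds in DMSO added to wells in duplicate ([…]; final DMSO 2–4%). Controls were spore wells with or without DMSO. Percent growth (0–100) scored visually by inverted light microscope, always by the same operator. IC50 derived by Probit analysis.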

The subject of assay [2] is Fusarium verticillioides. Description: Antifungal activity against Fusarium verticillioides assessed as growth inhibition after 48 hr by inverted light microscopic analysis. The format is functional, organism-based. In short, it runs like this:
as §1

In assay [3] the test system is Fusarium verticillioides. Put plainly: Fungistatic activity against Fusarium verticillioides after 48 hr by broth microdilution method. The format is functional. In short, it runs like this:
as §1

Assay [4] deals with Fusarium verticillioides. Put plainly: Antifungal activity against Fusarium verticillioides assessed as growth inhibition at 0.6 mg/mL after 48 hr by inverted light microscopic analysis. The format is functional. Particulars: read-out: GI. In short, it runs like this:
as §1

In assay [5] the test system is Fusarium verticillioides. Put plainly: Antifungal activity against Fusarium verticillioides assessed as growth inhibition at 0.2 mg/mL after 48 hr by inverted light microscopic analysis. The format is functional. The conditions noted are these: read-out: GI. The gist of the method:
as §1

The subject of assay [6] is Fusarium verticillioides. Description: Antifungal activity against Fusarium verticillioides assessed as growth inhibition at 0.4 mg/mL after 48 hr by inverted light microscopic analysis. The format is functional. The conditions noted are these: read-out: GI. In short, it runs like this: as §1

As a reminder, the IC50 is the midpoint of a concentration-inhibition curve. One may read the MIC as the smallest concentration in the dilution series that meets the test's criterion for growth inhibition. A high value points to weaker potency.

Each structure is given as a SMILES string. Values after ≈ are worked out from the molar mass of the structure shown.

As for `COc1cc(C2OCC3C(c4ccc(O)c(OC)c4)OCC23)ccc1O` (racemic) [(+/-)-PINORESINOL], the inhibition of growth at 800 µg/mL in assay [1] turned out to be 40%. Further, in assay [2], the IC50 was determined as 760 µg/mL (≈ 2120 µM) and the “growth inhibition (GI)” value was “Dose-dependent effect”. The same molecule returned an MIC in assay [3] of 1000 µg/mL (≈ 2790 µM). Besides, the inhibition of growth at 600 µg/mL in assay [4] is 20%.
Take `COc1cc(/C=C/C=O)ccc1O` [CONIFERYL ALDEHYDE]: in assay [2], the concentration for half-maximal inhibition (IC50) worked out at 240 µg/mL (≈ 1350 µM) and the “growth inhibition (GI)” value was “Dose-dependent effect”. In addition, the inhibition of growth at 200 µg/mL in assay [5] amounted to 20%. In assay [3], this molecule returned an MIC of 400 µg/mL (≈ 2240 µM).
As for `COc1cc(C=O)ccc1O` [VANILLIN], in assay [2], the IC50 is 300 µg/mL (≈ 1970 µM) and the “growth inhibition (GI)” value was “Dose-dependent effect”. The inhibition of growth at 200 µg/mL in assay [5] is 20%. This molecule showed an MIC in assay [3] of 600 µg/mL (≈ 3940 µM). The inhibition of growth at 400 µg/mL in assay [6] was determined as 65%.
